# Where “and” joins values, the source holds several entries; their conditions need not be identical. Equal values may be shown once.
# Tested on: HEK-293T
# Assay: Multiplex assay against HEK293T;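 on Population Tubulin-Different-Phenotype (%): share of the cells with healthy nuclei that show this phenotype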
# Assay type: toxicity, cell-based
# Conditions: human
# Outline: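 On a CQ1 microscope at 37°C and 5% CO2, live cells were imaged after compound addition. They had been stained at seeding with Hoechst33342, BioTracker Green Microtubule Cytoskeleton Dye, MitoTracker Red and Annexin V Alexa Fluor 680. CellPathfinder machine-learning gating assigned cells to Hoechst high-intensity objects or normal cells, normal cells to healthy, pyknosed or fragmented nuclei, and pyknosed cells to mitotic or apoptotic. Tubulin, mitochondrial-mass and membrane-permeability phenotypes are per cents of healthy-nucleus cells.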
# [1] = 12 h, 1 µM, compound concentration 1 uM, replicate 1
# [2] = 12 h, 1 µM, compound concentration 1 uM, replicate 2
# [3] = 12 h, 10 µM, compound concentration 10 uM, replicate 1
# [4] = 12 h, 10 µM, compound concentration 10 uM, replicate 2
# [5] = 24 h, 1 µM, compound concentration 1 uM, replicate 1
# [6] = 24 h, 1 µM, compound concentration 1 uM, replicate 2
# [7] = 24 h, 10 µM, compound concentration 10 uM, replicate 1
# [8] = 24 h, 10 µM, compound concentration 10 uM, replicate 2
structure (smiles),measurement,setting,value
CC[C@@]1(O)C(=O)OCc2c1cc1n(c2=O)Cc2cc3ccccc3nc2-1 [CAMPTOTHECIN],Population Apoptotic (%),[1],13% and 29% and 33%
same,Population Healthy Nuclei (%),[1],67% and 60% and 69%
same,Population Membrane Permeable-Phenotype (%),[1],5% and 3%
same,Population Mitochondria Different-Phenotype (%),[1],5% and 3%
same,Population Mitotic Cells (%),[1],86% and 70% and 66%
same,Population Normal (%),[1],94% and 66% and 79%
same,Population Tubulin-Different-Phenotype (%),[1],5% and 0% and 2%
same,Total Cell Count,[1],915 and 710 and 886
same,Population Healthy Nuclei (%),[2],94% and 77% and 79%
same,Population Membrane Permeable-Phenotype (%),[2],2% and 1%
same,Population Mitochondria Different-Phenotype (%),[2],19% and 9%
same,Population Mitotic Cells (%),[2],87% and 81% and 50%
same,Population Normal (%),[2],98% and 95% and 96%
same,Population Pyknosed Nuclei (%),[2],2% and 1% and 0%
same,Total Cell Count,[2],1821 and 1627 and 1427
same,Population Apoptotic (%),[3],16%
same,Population Fragmented Nuclei (%),[3],15%
same,Population Healthy Nuclei (%),[3],57%
same,Population Hoechst High Intensity Objects (%),[3],13%
same,Population Membrane Permeable-Phenotype (%),[3],3%
same,Population Mitochondria Different-Phenotype (%),[3],2%
same,Population Mitotic Cells (%),[3],83%
same,Population Normal (%),[3],86%
same,Population Pyknosed Nuclei (%),[3],26%
same,Population Tubulin-Different-Phenotype (%),[3],2%
same,Total Cell Count,[3],665
same,Population Apoptotic (%),[4],20%
same,Population Fragmented Nuclei (%),[4],3%
same,Population Healthy Nuclei (%),[4],93%
same,Population Hoechst High Intensity Objects (%),[4],2%
same,Population Membrane Permeable-Phenotype (%),[4],2%
same,Population Mitochondria Different-Phenotype (%),[4],14%
same,Population Mitotic Cells (%),[4],80%
same,Population Normal (%),[4],97%
same,Population Pyknosed Nuclei (%),[4],3%
same,Population Tubulin-Different-Phenotype (%),[4],9%
same,Total Cell Count,[4],1781
same,Population Apoptotic (%),[5],26% and 33% and 22%
same,Population Healthy Nuclei (%),[5],68% and 76% and 85%
same,Population Membrane Permeable-Phenotype (%),[5],7% and 5% and 4%
same,Population Mitochondria Different-Phenotype (%),[5],3% and 4% and 5%
same,Population Mitotic Cells (%),[5],73% and 66% and 77%
same,Population Normal (%),[5],69% and 81% and 96%
same,Population Pyknosed Nuclei (%),[5],5% and 2% and 10%
same,Population Tubulin-Different-Phenotype (%),[5],5% and 6%
same,Total Cell Count,[5],653 and 837 and 854
same,Population Fragmented Nuclei (%),[6],18% and 8%
same,Population Healthy Nuclei (%),[6],81% and 78% and 90%
same,Population Hoechst High Intensity Objects (%),[6],5%
same,Population Membrane Permeable-Phenotype (%),[6],2% and 1%
same,Population Mitochondria Different-Phenotype (%),[6],6% and 8% and 7%
same,Population Mitotic Cells (%),[6],100% and 62%
same,Population Normal (%),[6],94%
same,Population Pyknosed Nuclei (%),[6],0%
same,Population Tubulin-Different-Phenotype (%),[6],8% and 13%
same,Total Cell Count,[6],1448 and 1582 and 1694
same,Population Apoptotic (%),[7],23%
same,Population Fragmented Nuclei (%),[7],11%
same,Population Healthy Nuclei (%),[7],73%
same,Population Hoechst High Intensity Objects (%),[7],8%
same,Population Membrane Permeable-Phenotype (%),[7],4%
same,Population Mitochondria Different-Phenotype (%),[7],2%
same,Population Mitotic Cells (%),[7],76%
same,Population Normal (%),[7],92%
same,Population Pyknosed Nuclei (%),[7],15%
same,Population Tubulin-Different-Phenotype (%),[7],3%
same,Total Cell Count,[7],575
same,Population Apoptotic (%),[8],44%
same,Population Fragmented Nuclei (%),[8],8%
same,Population Healthy Nuclei (%),[8],90%
same,Population Hoechst High Intensity Objects (%),[8],4%
same,Population Membrane Permeable-Phenotype (%),[8],0%
same,Population Mitochondria Different-Phenotype (%),[8],4%
same,Population Mitotic Cells (%),[8],55%
same,Population Normal (%),[8],95%
same,Population Pyknosed Nuclei (%),[8],0%
same,Population Tubulin-Different-Phenotype (%),[8],5%
same,Total Cell Count,[8],1706

# From ChEMBL document CHEMBL4689842, “EUbOPEN Chemogenomics Library wave 1” (2021)
